Hit rate of the full screen: of about 190,000 compounds, about 1,800 (0.95%) were called active.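 The calls were made as follows: active = activation above the screen-wide mean of compound activation plus 3 SD (cut at about 130% in these data); inactive = the rest.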 Many of the other results were omitted from the sample, so actives are more common in it than they were.

A short description of this test: IL-6 driven STAT3 reporter potentiators, primary screen, U3A cells, luciferase, luminescence, MLSCN library (AID 871).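 Also: 0% = background luminescence of wells with medium and substrate only.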 As to conditions: IL-6 STAT3-luciferase reporter, at 5.6 µM, active compounds read high, 100% = signal with IL-6 EC80 alone. The gist of the method: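 Test system: Human STAT1-deficient U3A cells with stable STAT3-luciferase reporter | Also added: Interleukin-6, 33 ng/mL | Timing: Compound pre-incubation 1 h before IL-6, then 6 h stimulation at 37 °C | Technique: Luciferase reporter luminescence | Read-out: Percent of IL-6-only median luminescence | Benchmarks: IL-6-only wells as 100% reference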
As for `COc1ccc([N+](=O)[O-])cc1C1NN=C(c2cccc3ccccc23)S1` (stereo unspecified), the activation (% of control) is 139% (active).

For the compound `Clc1cccc(-c2nc3nc4ccccc4nc3n2Cc2ccco2)c1`, the activation (% of control) is 135% (active). As for `C=CCn1c(-c2sc(-c3ccccc3)nc2C)n[nH]c1=S`, the activation (% of control) is 94.6% (inactive). Consider `CC1CCC2(CC1)NC(=O)N(Cc1nnc(-c3cccs3)o1)C2=O` (stereo unspecified), for which the activation (% of control) was 96.4% (inactive). Regarding `Cc1cccc(OP(=O)(Nc2c(C)n(C)n(-c3ccccc3)c2=O)Oc2cccc(C)c2)c1`, the activation (% of control) is 98.3% (inactive). Turning to `CC1(C)C=C2[C@H]3CC[C@@H]4[C@@]5(C)CCC(=O)C(C)(C)[C@@H]5CC[C@@]4(C)[C@]3(C)CC[C@@]2(C(=O)O)CC1`, the activation (% of control) is 99.9% (inactive). Take `CCN1CCC(=NNC(=O)c2ccc(C)c([N+](=O)[O-])c2)CC1`: the activation (% of control) was 107% (inactive).

Regarding `CCCCCC1CCC(c2nnc(SCC(C)=O)o2)CC1` (stereo unspecified), the activation (% of control) is 101% (inactive). Regarding `CC(C)OCCCNC(=S)N1CCC(C(=O)c2ccc3c(c2)OCCO3)CC1`, the activation (% of control) was 102% (inactive). Turning to `COc1cccc(-n2c(=S)[nH]c3c(oc4ccccc43)c2=O)c1`, the activation (% of control) was 136% (active).

Take `CCc1c(C)nc2c(OC)cccc2c1Cl`: the activation (% of control) was 101% (inactive). For the compound `C[n+]1ccc(/C=C/c2c[nH]c3ccccc23)cc1`, the activation (% of control) is 115% (inactive). Turning to `COCC(=O)Nc1cc(C(=O)OC)cc(C(=O)OC)c1`, the activation (% of control) was 97.7% (inactive). Turning to `O=C(CN1CCCC1)N1CCN(c2ccccc2)CC1`, the activation (% of control) is 104% (inactive). Under `COc1ccc(C(CC(=O)c2ccccc2)S(=O)(=O)c2ccccc2)cc1` (stereo unspecified) stands 110% (inactive); under `CC(=O)Nc1ccc(NC(=O)COc2ccccc2C(=O)Nc2cccc(Cl)c2Cl)cc1`, 136% (active); under `Cc1cc2oc(=O)cc(CN3CCN(S(=O)(=O)c4cccs4)CC3)c2cc1C(C)C`, 98.7% (inactive). With `CCN(Cc1cc2cc(C)ccc2[nH]c1=O)S(=O)(=O)c1ccccc1`, the activation (% of control) was 91.2% (inactive). Under `COCc1ccc(C(=O)N2CCc3c([nH]c4ccccc34)C2c2ccccn2)s1` (stereo unspecified) stands 96.9% (inactive); under `O=C(COC(=O)c1ccncc1)c1ccccc1`, 97.1% (inactive); under `O=C(Nc1cc(C(F)(F)F)ccc1Cl)c1cc(C2CC2)on1`, 150% (active). The value for `c1ccc2[nH]c(-c3nc4ccccc4[nH]3)nc2c1` was 63.1% (inactive); that for `Nc1ccc(S(=O)(=O)Nc2nccc(/C=C/c3ccc(Br)s3)n2)cc1` was 92.4% (inactive); that for `CCCC(=O)Nc1c(O)c2ccccc2[nH]c1=O` was 101% (inactive). Consider `Cc1nc2scc(-c3cccs3)c2c(=O)n1N`, for which the activation (% of control) is 97.7% (inactive). Turning to `Cc1ccc(Cn2c(C)nc3c(c2=O)c2nc4ccccc4nc2n3Cc2ccco2)cc1`, the activation (% of control) is 107% (inactive).
